In ChEMBL document CHEMBL4402595, “Discovery of Orally Bioavailable Chromone Derivatives as Potent and Selective BRD4 Inhibitors: Scaffold Hopping, Optimization, and Pharmacological Evaluation” (J Med Chem, 2020):
Active and inactive are the calls of the source. No cut-off for these calls is given here.

Experiments:
[1] = Half life in Sprague-Dawley rat at 10 mg/kg, iv measured after 2 to 26 hrs; format: ADME, organism-based; conditions: in vivo
[2] = Cmax in Sprague-Dawley rat at 10 mg/kg, iv measured after 2 to 26 hrs; format: ADME, organism-based; design: dose 10 mg/kg, route intravenous; conditions: in vivo
[3] = AUC (0 to t) in Sprague-Dawley rat at 10 mg/kg, iv measured after 2 to 26 hrs; format: ADME, organism-based; conditions: in vivo
[4] = Total clearance in Sprague-Dawley rat at 10 mg/kg, iv measured after 2 to 26 hrs; format: ADME, organism-based; conditions: in vivo
Outline: (§1)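 Male Sprague-Dawley rats received a single dose either intravenously (10 mg/kg) or orally. Plasma concentration–time curves were followed after each route. Total clearance (CL) came from the i.v. arm, and oral bioavailability (F) was derived by comparing the p.o. and i.v. profiles.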

[5] = Half life in Sprague-Dawley rat at 20 mg/kg, po measured after 2 to 26 hrs; format: ADME, organism-based; conditions: in vivo
[6] = Oral bioavailability in Sprague-Dawley rat at 20 mg/kg measured after 2 to 26 hrs; format: ADME, organism-based; conditions: in vivo; outline: as §1
[7] = Aqueous solubility in water incubated at 25 degC for 24 hrs by HPLC analysis; format: physicochemical; conditions: buffer
Outline: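 Compound suspension was shaken at 25 °C for 24 h, then centrifuged and the supernatant filtered. Supernatant was quantified by C18 reverse-phase HPLC against a one-point calibration of a known concentration.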

Mus musculus [8] = test: Antiinflammatory activity in C57BL6/J mouse model of TLR3-induced acute airway inflammation assessed as inhibition of neutrophilic inflammation around small and medium-sized airways at 10 mg/kg, po pre-treated 1 day before poly(I:C) stimulation followed by compound re-dosing at 10 mg/kg, po before another poly(I:C) stimulation and measured after 1 day post last poly(I:C) stimulation by …; format: functional
Mus musculus [9] = test: (§2) Antiinflammatory activity in C57BL6/J mouse model of TLR3-induced acute airway inflammation assessed as inhibition of elevated total cells in BALF at 10 mg/kg, ip pre-treated 1 day before poly(I:C) stimulation followed by compound re-dosing at 10 mg/kg, ip before another poly(I:C) stimulation and measured after 1 day post last poly(I:C) stimulation; format: functional, organism-based
Outline: (§3)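 Male C57BL/6J mice, 12 weeks old, 5 per group, dosed 10 mg/kg one day before and again immediately before intranasal poly(I:C) (300 μg/50 μL PBS). BALF was collected 1 day later. Total viable cells were counted by trypan blue with a hemocytometer. Neutrophils were counted as a differential of 300 cells on Wright-Giemsa stained cytospins.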

Mus musculus [10] = test: as §2, with “po” for “ip”; format: functional, organism-based; outline: as §3
Mus musculus [11] = test: as §2, with “neutrophils” for “total cells”; format: functional, organism-based; outline: as §3
Mus musculus [12] = test: as §2, with “neutrophils” for “total cells”, “po” for “ip”; format: functional, organism-based; outline: as §3
Mus musculus [13] = test: (§4) Antiinflammatory activity in C57BL6/J mouse model of TLR3-induced acute airway inflammation assessed as inhibition of elevated IL-6 levels in BALF at 10 mg/kg, ip pre-treated 1 day before poly(I:C) stimulation followed by compound re-dosing at 10 mg/kg, ip before another poly(I:C) stimulation and measured after 1 day post last poly(I:C) stimulation by cytokine Bio-Plex assay; format: functional, organism-based
Outline: (§5)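 Male C57BL/6J mice, 12 weeks old, 5 per group, dosed 10 mg/kg the day before and again immediately before intranasal poly(I:C) (300 μg in 50 μL PBS). BALF was collected 1 day later by two 1 mL PBS lavages and centrifuged at 800 × g for 5 min at 4 °C. Supernatant cytokines were measured by multiplex bead immunoassay against recombinant standards in triplicate.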

Mus musculus [14] = test: as §4, with “po” for “ip”; format: functional, organism-based; outline: as §5
Mus musculus [15] = test: as §4, with “KC” for “IL-6”, “po” for “ip”; format: functional, organism-based; outline: as §5
Mus musculus [16] = test: as §4, with “MCP1” for “IL-6”; format: functional, organism-based; outline: as §5
Mus musculus [17] = test: as §4, with “RANTES” for “IL-6”, “po” for “ip”; format: functional, organism-based; outline: as §5
Mus musculus [18] = test: as §2, with “IL6 gene expression” for “total cells”, “lung” for “BALF”; format: functional, organism-based
Outline: (§6)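 Male C57BL/6J mice, 12 weeks old, 5 per group, dosed 10 mg/kg one day before challenge and again immediately before intranasal poly(I:C) (300 μg in 50 μL PBS). Controls were vehicle alone and poly(I:C) alone. Lungs were taken 1 day later. Gene expression in lung tissue was measured by qRT-PCR, normalized to PPIA.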

Mus musculus [19] = test: as §2, with “IL6 gene expression” for “total cells”, “lung” for “BALF”, “po” for “ip”; format: functional, organism-based; outline: as §6
Mus musculus [20] = test: as §2, with “KC gene expression” for “total cells”, “lung” for “BALF”; format: functional, organism-based; outline: as §6
Mus musculus [21] = test: as §2, with “KC gene expression” for “total cells”, “lung” for “BALF”, “po” for “ip”; format: functional, organism-based; outline: as §6
Mus musculus [22] = test: as §2, with “ISG54 gene expression” for “total cells”, “lung” for “BALF”; format: functional, organism-based; outline: as §6
Mus musculus [23] = test: as §2, with “ISG54 gene expression” for “total cells”, “lung” for “BALF”, “po” for “ip”; format: functional, organism-based; outline: as §6
Mus musculus [24] = test: as §2, with “CIG5 gene expression” for “total cells”, “lung” for “BALF”; format: functional, organism-based; outline: as §6
Mus musculus [25] = test: (§7) In-vivo inhibition of BRD4 in C57BL6/J mouse model of TLR3-induced acute airway inflammation assessed as reduction in H3K122Ac levels in lung at 10 mg/kg, ip pre-treated 1 day before poly(I:C) stimulation followed by compound re-dosing at 10 mg/kg, ip before another poly(I:C) stimulation and measured after 1 day post last poly(I:C) stimulation by immunofluorescence staining; format: functional, organism-based
Outline: (§8)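 Male C57BL/6J mice, 5 per group, dosed 10 mg/kg before and again at intranasal poly(I:C) challenge (300 μg). Lungs were taken 1 day later, paraffin sections made, and antigen retrieved at pH 9.0. Sections were stained with anti-acetyl-H3K122 and an Alexa 568 secondary with DAPI, imaged by confocal at 63×, and total fluorescence reported as fold change.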

Mus musculus [26] = test: as §7, with “po” for “ip”; format: functional, organism-based; outline: as §8

Q: Which half-life [1] does the source give for COc1cc(OC)c2c(=O)cc(-c3cc(C)c(OC[C@H](O)CN4CCCCC4)c(C)c3)oc2c1 here?
A: 3.5 h

Q: What about the Cmax [2] of the same molecule?
A: 2860 ng/mL

Q: What about the AUC(0-t) [3] of the same molecule?
A: 6760 ng·h/mL

Q: And the clearance [4]?
A: 24.7 mL/min/kg

Q: What about the half-life [5] of the same molecule?
A: 2.4 h

Q: And the F [6]?
A: 38.2%

Q: And the solubility [7]?
A: > 50 mg/mL

Q: And the inhibition in vivo at 10 mg/kg (Mus musculus [8])?
A: 100%

Q: What about the inhibition (Mus musculus [9]) of the same molecule?
A: Active

Q: What about the inhibition (Mus musculus [10]) of the same molecule?
A: Active

Q: And the inhibition (Mus musculus [11])?
A: Active

Q: And the inhibition (Mus musculus [12])?
A: Active

Q: And the inhibition (Mus musculus [13])?
A: Active

Q: What about the inhibition (Mus musculus [14]) of the same molecule?
A: Active

Q: And the inhibition (Mus musculus [15])?
A: Active

Q: What about the inhibition (Mus musculus [16]) of the same molecule?
A: Active

Q: What about the inhibition (Mus musculus [17]) of the same molecule?
A: Active

Q: And the inhibition (Mus musculus [18])?
A: Active

Q: What about the inhibition (Mus musculus [19]) of the same molecule?
A: Active

Q: What about the inhibition (Mus musculus [20]) of the same molecule?
A: Active

Q: And the inhibition (Mus musculus [21])?
A: Active

Q: What about the inhibition (Mus musculus [22]) of the same molecule?
A: Active

Q: And the inhibition (Mus musculus [23])?
A: Active

Q: What about the inhibition (Mus musculus [24]) of the same molecule?
A: Active

Q: And the inhibition (Mus musculus [25])?
A: Active

Q: And the inhibition (Mus musculus [26])?
A: Active

Q: What does the source list for COc1cc(OC)c2c(=O)cc(-c3cc(C)c(OC[C@H](O)CN4CCN(C)CC4)c(C)c3)oc2c1?
A: half-life [1]: 4.1 h; Cmax [2]: 2090 ng/mL; AUC(0-t) [3]: 7030 ng·h/mL; clearance [4]: 24.7 mL/min/kg; half-life [5]: 2.8 h; F [6]: 35.3%; solubility [7]: > 50 mg/mL; inhibition in vivo at 10 mg/kg (Mus musculus [8]): 100%; inhibition (Mus musculus [9]): Active; inhibition (Mus musculus [10]): Active; inhibition (Mus musculus [11]): Active; inhibition (Mus musculus [12]): Active; inhibition (Mus musculus [13]): Active; inhibition (Mus musculus [14]): Active; inhibition (Mus musculus [15]): Active; inhibition (Mus musculus [16]): Active; inhibition (Mus musculus [17]): Active; inhibition (Mus musculus [18]): Active; inhibition (Mus musculus [19]): Active; inhibition (Mus musculus [20]): Active; inhibition (Mus musculus [21]): Active; inhibition (Mus musculus [22]): Active; inhibition (Mus musculus [23]): Active; inhibition (Mus musculus [24]): Active; inhibition (Mus musculus [25]): Active; inhibition (Mus musculus [26]): Active
